Assay outcomes from PubChem BioAssay.
Compounds with a hit are over-represented: about 2.9% of the library has one in this group of screens.
PRMT1 FP inh: blocks human protein arginine methyltransferase 1; Q99873; recombinant PRMT1, activity-based probe fluorescence polarization; inhibition, % at 2.79 µM; actives 1.3% (n = 370,000); AID 652257;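 active = inhibition above about 21% made by adding two undisclosed values, limit read from the data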
ABHD5 PLIN5 PPI: inhibitors of human ABHD5-perilipin-5 interaction; Q00G26+Q8WTS1; Split G. princeps luciferase complementation, luminescence, 4 h; inhibition, % at 4 µM; actives 0.78% (n = 360,000); AID 602281;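 active = inhibition above the mean inhibition across every tested compound plus 3 SD, cut at about 22% in these data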
APOBEC3A inh: human APOBEC3A DNA deaminase inhibition; P31941; recombinant A3A, FAM/TAMRA ssDNA deamination fluorescence; inhibition, % at 20 µM; actives 0.41% (n = 330,000); AID 493011;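 active = at least 40% inhibition at 20 µM here, with at most 30% in a related deaminase screen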
Target sequence (P31941 whole entry, looked up): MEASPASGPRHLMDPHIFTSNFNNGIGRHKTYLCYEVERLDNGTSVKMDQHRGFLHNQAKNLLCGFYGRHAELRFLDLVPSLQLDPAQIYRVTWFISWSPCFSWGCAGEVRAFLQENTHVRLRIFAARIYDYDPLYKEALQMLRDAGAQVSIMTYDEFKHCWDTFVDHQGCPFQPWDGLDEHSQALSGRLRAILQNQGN
A3G deaminase: blocks human APOBEC3G single-stranded DNA deamination | actives 0.28% (n = 330,000) | AID 493012 | inhibition, % at 20 µM | recombinant A3G, ssDNA deamination FAM/TAMRA fluorescence;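 active = inhibition of at least 40% at 20 µM, with no more than 30% in the related APOBEC3A deaminase screen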
HCV NS3 hel inh: inhibitors of Hepatitis C virus NS3 helicase; NS3 helicase DNA unwinding, Cy5 molecular beacon fluorescence; inhibition, % at 10.9 µM; actives 0.56% (n = 290,000); AID 1800;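 active = inhibition above the mean of all tested compounds plus 3 SD, set per campaign, cut at about 35% in these data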
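Compound dosing – single dose, 10.9 µM nominal final, DMSO 0.8% final · System – NS3 helicase fragment of HCV · Buffer or medium – MOPS pH 6.5, MgCl2, DTT, Tween20, BSA · Signal – Cy5 beacon fluorescence read at start and 1 h · Also added – annealed dual-labelled DNA beacon duplex, ATP-started · Schedule – 1 h at 25 °C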
core dimer inh: HCV core protein dimerization inhibition; TR-FRET GST/Flag-core106 dimerization, 1536-well; inhibition, % at 5 µM; actives 0.33% (n = 300,000); AID 1899;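 active = inhibition above the mean of all tested compounds plus 3 SD, set per screening campaign, cut at about 45% in these data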
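assay system = GST-tagged and Flag-tagged HCV core protein residues 1-106 | controls = unlabelled core106 and no-GST-core106 wells | incubation = compound-protein-antibody incubation 4 h at 22.5 °C | probe or stimulus = Eu donor and XL665 acceptor anti-tag antibodies | read-out = % inhibition based on acceptor/donor emission ratio | signal = TR-FRET 671 and 617 nm emission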
A3G conf: APOBEC3G (human) deaminase inhibition, confirmed. shares compounds with A3G deaminase. recombinant A3G ssDNA deaminase, UDG/FAM-TAMRA fluorescence. inhibition, % at 20 µM. actives 72% (n = 890);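 active = inhibition reaching a set limit in any replicate at 20 µM, the limit being 80% of the first screen's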
UDG ctr A3G: counter-screen for APOBEC3G inhibitors: E. coli UDG; shares compounds with A3G deaminase; UDG counterscreen, FAM/TAMRA oligo fluorescence; inhibition, % at 20 µM; 710 tested, under 10 active;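 active = compounds giving 40% or more inhibition at 20 µM in any one of the three replicates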;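 also: inhibitors lower the FAM signal released by uracil excision and alkaline cleavage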
Target sequence (P12295 whole entry, looked up): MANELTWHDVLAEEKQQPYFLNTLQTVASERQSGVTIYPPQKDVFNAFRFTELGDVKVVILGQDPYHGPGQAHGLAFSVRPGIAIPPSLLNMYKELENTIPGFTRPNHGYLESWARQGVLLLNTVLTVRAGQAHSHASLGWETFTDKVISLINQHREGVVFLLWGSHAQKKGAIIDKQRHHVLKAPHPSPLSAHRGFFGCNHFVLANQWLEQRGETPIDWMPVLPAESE
Each line names hits and unclear results; the compound was inactive in the other large screens (follow-up assays come after a bar, where shown).

COc1ccc(C(=O)/C=C/c2ccc(C)cc2)c(OC(=O)c2ccc([N+](=O)[O-])cc2)c1	none
CC(C)(C)OC(=O)NCc1ccc(NC(=O)c2nc[nH]c2C(=O)NCCCNC(=O)c2[nH]cnc2C(=O)Nc2ccc(CNC(=O)OC(C)(C)C)cc2)cc1	none (no result: PRMT1 FP inh, HCV NS3 hel inh, core dimer inh)
Nc1cc(S(=O)(=O)Nc2cc(Cl)ccc2Cl)ccc1N1CCOCC1	A3G deaminase 48 | A3G conf 34 | UDG ctr A3G inactive
c1ccc(C(=C2CCCO2)c2ccccc2)cc1	none (no result: APOBEC3A inh, A3G deaminase, HCV NS3 hel inh, core dimer inh)
S=c1[nH]c2ccc(Cl)cc2[nH]1	A3G deaminase 40.6 | A3G conf 80.6 | UDG ctr A3G inactive
S=c1[nH]nc(COc2ccccc2)n1/N=C/c1ccncc1	A3G deaminase 62.4 | A3G conf 82.1 | UDG ctr A3G inactive
CC1CCN(S(=O)(=O)c2ccc3c(c2)C(=NO)c2cc(S(=O)(=O)N4CCC(C)CC4)ccc2-3)CC1	none
CN(C)C(=S)Nc1ccc([N+](=O)[O-])cc1	none
O=C(C1CCN(c2ncnc3c2nc2n3CCCCC2)CC1)N1CCN(c2ccccc2F)CC1	A3G deaminase 45.6 | A3G conf inactive
C=C(C)C(=O)Nc1cccc(C2=NOC3(C2)C[C@@H](C(N)=O)N(C(=O)C(=C)C)C3)c1 (stereo partly drawn)	A3G deaminase 88 (no result: HCV NS3 hel inh) | A3G conf 92 | UDG ctr A3G inactive
CC1OC(Nc2ccc(N=Nc3ccccc3)cc2)C(O)C(O)C1O (stereo not drawn)	none
Cc1cc(-c2ccco2)c(C#N)c2nc3ccccc3n12	A3G deaminase 53.1 | A3G conf 47.3
Cc1ccc(S(=O)(=O)/C(C#N)=C/c2c(N3CCCCC3)nc3ccccn3c2=O)cc1	A3G deaminase 48.9 | A3G conf inactive | UDG ctr A3G inactive
Cc1cc(C)n(CCNC(=O)[C@H]2O[C@@H](n3ccc(=O)[nH]c3=O)[C@H](O)[C@@H]2O)n1	none (no result: APOBEC3A inh, A3G deaminase, HCV NS3 hel inh, core dimer inh)
CCc1cc2cc(C)cc(C)c2[nH]c1=S	A3G deaminase 49.1 | A3G conf active | UDG ctr A3G inactive
COC(=O)C1=C(C)N(Cc2ccc(Br)cc2)C(=S)NC1c1cccc(OC)c1 (stereo not drawn)	none (no result: ABHD5 PLIN5 PPI, APOBEC3A inh, A3G deaminase, HCV NS3 hel inh, core dimer inh)
Cc1ccc(/C=N/n2c(-c3ccco3)n[nH]c2=S)cc1	A3G deaminase 40 | A3G conf 66 | UDG ctr A3G inactive
CCC(=O)/C=C1/Sc2ccc(OC)cc2N1CC	none
COc1ccc(NC(=O)C(c2ccncc2)n2c(=O)c(-c3ccco3)nc3ccccc32)cc1 (stereo not drawn)	none (no result: APOBEC3A inh, A3G deaminase, HCV NS3 hel inh, core dimer inh)
S=c1[nH]c2ccccc2n1Cc1ccccc1	A3G deaminase 49.7 | A3G conf 53.8 | UDG ctr A3G inactive
Cc1ccc(C)c(N2CCN(C(=O)CCS(=O)(=O)c3ccc4c(c3)NC(=O)C(C)S4)CC2)c1 (stereo not drawn)	none
CCc1ccc(CN2CCC(C(=O)Nc3ccc(Oc4ccccc4)nc3)CC2)o1	A3G deaminase 41 | A3G conf inactive
COCCNC(=O)/C(C#N)=C/c1c(N2CCN(c3ccc(OC)cc3)CC2)nc2c(C)cccn2c1=O	none
Cc1ccc(C(=O)N2CCC(C(=O)NC3CCCC3)CC2)cc1	A3G deaminase 69 | A3G conf inactive | UDG ctr A3G inactive
Cc1ccc(NC(=O)c2ccc(OCc3c(C)noc3C)cc2)cc1C	none (no result: HCV NS3 hel inh, core dimer inh)
S=c1[nH]nc(-c2ccccn2)n1/N=C/c1cccc(Cl)c1	A3G deaminase 43 | A3G conf 77 | UDG ctr A3G inactive
C/C=C\C(=O)Nc1cccc(C2=NOC3(C2)C[C@@H](C(N)=O)N(C(=O)C2(C)CC2)C3)c1 (stereo partly drawn)	none (no result: HCV NS3 hel inh)
CCOC(=O)[C@H](CCc1ccccc1)N[C@@H](C)C(=O)N1Cc2cc(OC)c(OC)cc2C[C@H]1C(=O)O	none (no result: ABHD5 PLIN5 PPI, APOBEC3A inh, A3G deaminase, HCV NS3 hel inh, core dimer inh)
CCc1ccc(-n2c(=O)c3ccccc3n3c(=S)[nH]nc23)cc1	A3G deaminase 60.5 | A3G conf 76.3 | UDG ctr A3G inactive
CC(=O)Nc1ccc(S(=O)(=O)Nc2cccc(-n3cnnn3)c2)cc1	none
Cc1ccc(Sc2ncccc2N)cc1	none (no result: HCV NS3 hel inh)
Cc1ccsc1/C=N/n1c(-c2ccco2)n[nH]c1=S	A3G deaminase 42 | A3G conf 77 | UDG ctr A3G inactive
COCc1cc(N2CCNC[C@H]2C)ccc1N1C[C@@H](C)O[C@@H](C)C1	none (no result: ABHD5 PLIN5 PPI, APOBEC3A inh, A3G deaminase, HCV NS3 hel inh, core dimer inh)
